Measured values from ChEMBL document CHEMBL4680124, “2-Styryl-4-aminoquinazoline derivatives as potent DNA-cleavage, p53-activation and in vivo effective anticancer agents” (Eur J Med Chem, 2020).
pIC50: −log10 of the molar value. The source made the active and inactive calls. The rule behind the calls is not given here.

Experiments:
T-24 = assay: Cytotoxicity against human T-24 cells […] assessed as reduction in cell viability preincubated for 48 hrs and measured after 4 hrs by MTT assay; assay type: functional, cell-based
MGC-803 [1] = assay: Cytotoxicity against human MGC-803 cells expressing mutant type p53 assessed as reduction in cell viability preincubated for 48 hrs and measured after 4 hrs by MTT assay; assay type: functional, cell-based
DU-145 = assay: Cytotoxicity against human DU145 cells expressing mutant type p53 assessed as reduction in cell viability preincubated for 48 hrs and measured after 4 hrs by MTT assay; assay type: functional, cell-based
Outline: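 MTT assay. Cells grown in DMEM (T24, MGC-803, A549, HL-7702), RPMI-1640 (DU145) or DMEM-F12 (PC-3), each with 10% FBS. Exposed to 1.25–20 µM in medium with 1% DMSO for 48 h, then MTT for 4 h. Formazan dissolved in DMSO and read at 570 nm. Five wells per concentration; means ± SD of independent repeats.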

PC-3 = assay: Cytotoxicity against human PC-3 cells assessed as reduction in cell viability preincubated for 48 hrs and measured after 4 hrs by MTT assay; assay type: functional, cell-based
A549 = assay: Cytotoxicity against human A549 cells expressing wild type p53 assessed as reduction in cell viability preincubated for 48 hrs and measured after 4 hrs by MTT assay; assay type: functional, cell-based
L02 = assay: Cytotoxicity against human HL-7702 cells expressing wild type p53 assessed as reduction in cell viability preincubated for 48 hrs and measured after 4 hrs by MTT assay; assay type: functional, cell-based
MGC-803 [2] = assay: Antitumor activity against human MGC-803 cells xenografted in BALB/C nude mouse assessed as tumor growth inhibition at 10 mg/kg, ip administered every 2 days and measured 3 times per week; assay type: functional, organism-based; details: time 2.0 day
Outline: (§1)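 Male BALB/c nude mice, 6 weeks old, given 5×10^6 MGC-803 cells s.c. in the flank. When tumors reached about 80 mm3, mice were randomized (n = 6/group) and dosed i.p. every 2 days. Vehicle was 5% DMSO in saline. Drug solutions were 1.0 or 2.0 mg/mL (DMSO/saline). Tumor length and width plus body weight were measured three times weekly; volume = lw²/2. Mean ± SD.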

MGC-803 [3] = assay: Antitumor activity against human MGC-803 cells xenografted in BALB/C nude mouse assessed as tumor growth inhibition at 10 mg/kg, ip administered every 2 days and measured 3 times per week for 16 days; assay type: functional; design: scale not given: the % may be the effect or the level left; details: time 16 day; outline: as §1
Mus musculus = assay: Toxicity against BALB/c nude mouse xenografted with human MGC-803 cells assessed as body weight at 10 mg/kg, ip administered every 2 days and measured 3 times per week for 16 days; assay type: organism-based; details: in vivo, 384 h, time 16 day
Outline: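 Male BALB/c nude mice, 6 weeks old, received 5×10^6 MGC-803 cells subcutaneously in the flank. At about 80 mm3, mice were randomized (n = 6/group). They were dosed i.p. every 2 days with vehicle (5% DMSO in saline, v/v) or drug in DMSO/saline at 1.0 or 2.0 mg/mL. Body weight was recorded three times weekly; mean ± SD.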

PLC-PRF-5 = assay: Antitumor activity against human PLC/PRF/5 cells xenografted in mouse assessed as tumor growth inhibition at 30 mg/kg; assay type: functional; details: read-out: TGI
MGC-803 [4] = assay: Induction of apoptosis in human MGC-803 cells assessed as decrease in Bcl-2 expression at 5 uM measured after 24 hrs by Western blot analysis; assay type: functional, cell-based
Outline: (§2)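 MGC-803 cells (2×10^6) plated overnight, then treated for 24 h at 0.5, 1.0 or 2.5 µM (test agent) or 5.0 µM (comparator). Whole-cell lysates separated by SDS-PAGE, transferred to PVDF and probed with primary antibodies. AP-linked anti-rabbit IgG, ECL detection, β-actin loading control. Representative of three experiments.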

MGC-803 [5] = assay: Induction of apoptosis in human MGC-803 cells assessed as increase in Bax expression at 5 uM measured after 24 hrs by Western blot analysis; assay type: functional, cell-based; outline: as §2
MGC-803 [6] = assay: Induction of apoptosis in human MGC-803 cells assessed as increase in Bim expression at 5 uM measured after 24 hrs by Western blot analysis; assay type: functional, cell-based
Outline: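 MGC-803 cells (2×10^6) cultured overnight, then exposed 24 h to 0.5, 1.0 or 2.5 μM, or 5.0 μM for the reference agent. Lysates were resolved by SDS-PAGE, transferred to PVDF and probed with primary antibodies. Detection used AP-linked anti-rabbit IgG and ECL. β-actin served as loading control.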

MGC-803 [7] = assay: Induction of apoptosis in human MGC-803 cells assessed as decrease in Bcl-xL expression at 5 uM measured after 24 hrs by Western blot analysis; assay type: functional, cell-based; outline: as §2
MGC-803 [8] = assay: Induction of apoptosis in human MGC-803 cells assessed as decrease in Bak expression at 5 uM measured after 24 hrs by Western blot analysis; assay type: functional, cell-based; outline: as §2

Compound	pIC50 (T-24)	pIC50 (MGC-803 [1])	pIC50 (DU-145)	pIC50 (PC-3)	pIC50 (A549)	pIC50 (L02)	Activity (MGC-803 [2])	Activity (MGC-803 [3]) [%]	Activity (Mus musculus)	inhibition in vivo at 30 mg/kg (PLC-PRF-5) [%]	Activity (MGC-803 [4])	Activity (MGC-803 [5])	Activity (MGC-803 [6])	Activity (MGC-803 [7])	Activity (MGC-803 [8])
COc1cccc2c1C(=O)c1c(O)c3c(c(O)c1C2=O)C[C@@](O)(C(=O)CO)C[C@@H]3O[C@H]1C[C@H](N)[C@@H](O)[C@H](C)O1 [EPIRUBICIN]	5.95	5.92	5.70	5.64	6.09	5.68	Active	67.2	Non-Toxic	–	–	–	–	–	–
NCCCCNc1nc(/C=C/c2ccc([N+](=O)[O-])cc2)nc2ccc(Cl)cc12	5.25	5.04	< 4.00	< 4.00	5.00	< 4.00	–	–	–	–	–	–	–	–	–
COc1ccc(/C=C/c2nc(NCCCN(C)C)c3ccccc3n2)cc1	4.69	4.74	4.81	4.79	4.61	4.60	–	–	–	60	inactive	inactive	inactive	inactive	inactive
CCN(CC)CCNc1nc(/C=C/c2ccc(OC)c(OC)c2)nc2ccccc12	4.52	< 4.00	4.50	4.30	< 4.00	< 4.00	–	–	–	–	–	–	–	–	–
COc1ccc(/C=C/c2nc(NCCN3CCCCC3)c3ccccc3n2)cc1OC	4.98	4.48	4.14	4.10	4.08	4.70	–	–	–	–	–	–	–	–	–
CCN(CC)CCNc1nc(/C=C/c2ccc3c(c2)OCO3)nc2ccc(Cl)cc12	5.09	4.95	5.12	4.85	< 4.00	4.80	–	–	–	–	–	–	–	–	–
CC(C)N(CCNc1nc(/C=C/c2ccc3c(c2)OCO3)nc2ccc(Cl)cc12)C(C)C	5.13	5.07	5.06	4.98	< 4.00	< 4.00	–	–	–	–	–	–	–	–	–
